Assay results: the RNAGym collection of RNA variant scans (doi:10.1126/science.aae0568)
Fewer inactive variants are shown than the library holds.

B1: tRNA (parent)
chain: GUUCCGUUGGCGUAAUGGUAACGCGUCUCCCUCCUAAGGAGAAGACUGCGGGUUCGAGUCCCGUACGGAACG

Variants of: B1
Assay: yeast fitness relative to wild type (ratio to wild type); higher = fitter; tRNA-Arg(CCU), competitive growth, 37 C, YPD
Summary of the method: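 Changes in genotype frequencies gave Darwinian fitness relative to wild type. Frequencies were read by 100-nucleotide paired-end sequencing of gene amplicons before and after pooled Saccharomyces cerevisiae strains, carrying tRNA-Arg(CCU) gene variants at the native locus, were competed in YPD at 37°C for 24 hours in six replicates. A genotype was kept only with ≥ 100 starting reads, and estimates < 0.5 were set to 0.5.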
With C5A A21G C22G C27A C33U A40U C55G the yeast fitness was no more than 0.5.
C5A C11U U13G C29G C33A U59A gave a yeast fitness of no more than 0.5.
In the case of C5A A14G U26A A37U G41A C62U, the yeast fitness is reported as no more than 0.5.
With C4U U32A U35C the yeast fitness was 0.511.
For C4U U13A A14U C29U A37G A57C, the yeast fitness was no more than 0.5.
Work on C5A A20U C31G C61U C66U yielded a yeast fitness of no more than 0.5.
Variant C4U U35C A70U has a yeast fitness of 0.711.
C4U G56A A70C gave a yeast fitness of 0.754.
C4U G10C A21G C30A G38C C46U A70C gave a yeast fitness of no more than 0.5.
For C5A C22G C29A A43U G68A, the yeast fitness was no more than 0.5.
For C4U G9A A15U A20C C27A C61G A65C, the yeast fitness was no more than 0.5.
Variant C4U G51C U59G U64C has a yeast fitness of no more than 0.5.
Variant C4U U7A C49U has a yeast fitness of 0.58.
C5A A37C C49A G68U gave a yeast fitness of no more than 0.5.
In the case of C4U G25C A45C C46A, the yeast fitness is reported as 0.733.
C4U G12A A40U A65C gave a yeast fitness of no more than 0.5.
With C4U G12A A14G G18A C30G C46U the yeast fitness was no more than 0.5.
C4U U7A A45U A57G showed a yeast fitness of no more than 0.5.
C4U U35A A43U C62U G67C G68A showed a yeast fitness of no more than 0.5.
In the case of C4U G44A G58A, the yeast fitness is reported as 0.974.
Work on C4U U28C C29U G63C A65U yielded a yeast fitness of no more than 0.5.
Work on C5A C11G G41C A57G yielded a yeast fitness of 0.554.
C4U G25C G68A showed a yeast fitness of 0.976.
Variant C4U G67C has a yeast fitness of 0.829.
With C5A C22G C49G G68C the yeast fitness was 0.578.
With C5A A42C U47A C49A G51U C61U G68A the yeast fitness was no more than 0.5.
C4U G18A A21C A36U showed a yeast fitness of no more than 0.5.
C4U U19C A43U gave a yeast fitness of 0.955.
Work on C4U U7A C30G C34G A40C A65U yielded a yeast fitness of no more than 0.5.
C4U G38C G50A A70G gave a yeast fitness of no more than 0.5.
For C4U U26C A42U G50C A65U, the yeast fitness was 0.552.
With C4U G9C G18A U26G A45C the yeast fitness was no more than 0.5.
With C4U U16C U32A G58A C60U the yeast fitness was no more than 0.5.
Variant C5A A21U C55A has a yeast fitness of 0.572.
C4U G10C G23A U26C U32C A43G U53A showed a yeast fitness of no more than 0.5.
In the case of C4U G10C G48C G63C G67A, the yeast fitness is reported as no more than 0.5.
For C4U U35G A65G, the yeast fitness was 0.607.
C5A C22G C29A G67A showed a yeast fitness of 0.531.
C4U G6C C30G gave a yeast fitness of no more than 0.5.
C5A C22G G25A showed a yeast fitness of no more than 0.5.
C4U G12C C60G A70C showed a yeast fitness of no more than 0.5.
Variant C4U G68C has a yeast fitness of 0.963.
C4U G68A showed a yeast fitness of 0.856.
C4U G68U gave a yeast fitness of 0.888.
For C5A A14U, the yeast fitness was 0.654.
With C5A A14G the yeast fitness was 0.912.
C5A A65C G68A gave a yeast fitness of 0.628.
In the case of C5A A65C G68C, the yeast fitness is reported as no more than 0.5.
With C4U U26A G38A G63C the yeast fitness was no more than 0.5.
In the case of C5A C22U C27G C30G, the yeast fitness is reported as no more than 0.5.
C4U G9A U54A gave a yeast fitness of no more than 0.5.
For C4U G39C U59G C62A, the yeast fitness was no more than 0.5.
Variant C5A A15U C31G G39A A57U C60A has a yeast fitness of no more than 0.5.
With C4U U13A G23A C24A A36U G39C C62A U64A the yeast fitness was no more than 0.5.
Work on C5A A15U C24A G25A U47C G52C yielded a yeast fitness of no more than 0.5.
With C4U G17A C22U G68C the yeast fitness was no more than 0.5.
C5A A21C A43C G48A C66A gave a yeast fitness of no more than 0.5.
In the case of C4U U8C A37U A45U C49U A65G, the yeast fitness is reported as no more than 0.5.
In the case of C4U U54A C62U, the yeast fitness is reported as no more than 0.5.
Work on C5A A15U A69C yielded a yeast fitness of no more than 0.5.
With C4U G41C C61A the yeast fitness was no more than 0.5.
For C5A A21C C34G G52A C62G, the yeast fitness was 0.565.
In the case of C5A C22G C49G, the yeast fitness is reported as 0.563.
C5A C11A C34A A40U gave a yeast fitness of 0.696.
C5A A21C U54C showed a yeast fitness of no more than 0.5.
C4U U26C C31A C49G G63C A69U gave a yeast fitness of no more than 0.5.
C5A C22A G56A gave a yeast fitness of 0.525.
With C4U U13A G23A A36U G39C C62A U64A the yeast fitness was 0.537.
C4U G10A C11G A20G C27G C29U A65U showed a yeast fitness of no more than 0.5.
For C4U G12A C60A, the yeast fitness was no more than 0.5.
In the case of C5A C11U A21G C24A G52A C60A A69G, the yeast fitness is reported as no more than 0.5.
Variant C4U G38C C61U C66U has a yeast fitness of no more than 0.5.
With C4U U8G G12A C55U the yeast fitness was no more than 0.5.
C5A A40U gave a yeast fitness of 0.849.
For C4U G10A C22G, the yeast fitness was 0.642.
For C4U U16A A65C, the yeast fitness was 0.612.
C5A A40C C46U G52C A70C gave a yeast fitness of no more than 0.5.
With C5A A15G C31U the yeast fitness was 0.657.
In the case of C4U G39A A42G G67A, the yeast fitness is reported as no more than 0.5.
Variant C5A A20U C31G has a yeast fitness of 0.585.
In the case of C5A A15G G18C C29A U54A, the yeast fitness is reported as no more than 0.5.
In the case of C4U U19A C30G A36C, the yeast fitness is reported as 0.55.
Variant C4U U7A G68A has a yeast fitness of no more than 0.5.
C5A A65G gave a yeast fitness of 0.978.
